Test results published in ChEMBL document CHEMBL2412970, “Synthesis and anticancer activity of 2,4-disubstituted furo[3,2-b]indole derivatives” (Eur J Med Chem, 2013).
The source made the active and inactive calls. No cut-off for these calls is given here.

Columns and labels:
A498 [1] = assay: Cytotoxicity against human A498 cells assessed as reduction in cell viability at 0.5 uM after 48 hrs by MTT assay relative to control; type: functional
LOX IMVI = assay: Cytotoxicity against human LOXIMVI cells after 48 hrs by sulforhodamine B assay; type: functional
MDA-MB-468 = assay: Cytotoxicity against human MDA-MB-468 cells after 48 hrs by sulforhodamine B assay; type: functional; details: MDA-MB-468, 48 h
NCI-H460 = assay: Cytotoxicity against human NCI-H460 cells after 48 hrs by sulforhodamine B assay; type: functional; details: NCI-H460, 48 h
[2] = Cytotoxicity against human EKVX cells after 48 hrs by sulforhodamine B assay; type: functional
A498 [3] = assay: Induction of apoptosis in human A498 cells assessed as caspase-9 activation at 0.5 uM after 24 hrs by Western blotting analysis; type: functional, cell-based
Method in brief: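 A498 cells exposed for 6, 12, 24, 36 or 48 h, then washed in PBS and lysed. Lysates were held on ice for 30 min and spun at 12 000g for 20 min. Supernatant protein was measured by Bradford assay, run on 10% SDS-PAGE and transferred to nitrocellulose. Blots were probed for AIF, Endo G, Apaf-1, cytochrome c, caspase 9 and caspase 3, with β-actin as loading control; n = 3 independent experiments.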

OVCAR-8 = assay: Cytotoxicity against human OVCAR8 cells after 48 hrs by sulforhodamine B assay; type: functional; details: OVCAR-8, 48 h
NCI/ADR-RES = assay: Cytotoxicity against human NCI/ADR-RES cells after 48 hrs by sulforhodamine B assay; type: functional
MDA-MB-435 = assay: Cytotoxicity against human MDA-MB-435 cells after 48 hrs by sulforhodamine B assay; type: functional; details: MDA-MB-435, 48 h
COLO 205 = assay: Cytotoxicity against human COLO205 cells after 48 hrs by sulforhodamine B assay; type: functional; details: COLO 205, 48 h
NCI-H226 = assay: Cytotoxicity against human NCI-H226 cells after 48 hrs by sulforhodamine B assay; type: functional; details: NCI-H226, 48 h
BT-549 = assay: Cytotoxicity against human BT549 cells after 48 hrs by sulforhodamine B assay; type: functional; details: BT-549, 48 h
[4] = Cytotoxicity against human Hep3B cells after 48 hrs by MTT assay; type: functional, cell-based, Hep 3B2
A498 [5] = assay: Ratio of YC-1 IC50 to compound IC50 for human A498 cells after 48 hrs by MTT assay; type: functional
MDA-MB-231 = assay: Cytotoxicity against human MDA-MB-231 cells after 48 hrs by sulforhodamine B assay; type: functional; details: MDA-MB-231, 48 h
A498 [6] = assay: Cell cycle arrest in human A498 cells assessed as accumulation at G0/G1 phase at 0.5 uM after 24 hrs by propidium iodide staining-based flow cytometry (reference value: 78.70 +/- 0.02%); type: functional
A498 [7] = assay: Induction of apoptosis in human A498 cells assessed as early apoptotic cells at 0.5 uM after 12 hrs by AnnexinV/FITC-propidium iodide staining-based flow cytometry (reference value: 3.9%); type: functional
SR = assay: Cytotoxicity against human SR cells after 48 hrs by sulforhodamine B assay; type: functional
A498 [8] = assay: Cell cycle arrest in human A498 cells assessed as accumulation at sub-G1 phase at 0.5 uM after 24 hrs by propidium iodide staining-based flow cytometry (reference value: 0.10 +/- 0.07%); type: functional
DU-145 = assay: Cytotoxicity against human DU145 cells after 48 hrs by sulforhodamine B assay; type: functional; details: DU-145, 48 h
PC-3 = assay: Cytotoxicity against human PC3 cells after 48 hrs by sulforhodamine B assay; type: functional; details: PC-3, 48 h
Hs-578T = assay: Cytotoxicity against human Hs578T cells after 48 hrs by sulforhodamine B assay; type: functional
M14 = assay: Cytotoxicity against human M14 cells after 48 hrs by sulforhodamine B assay; type: functional; details: M14, 48 h
A498 [9] = assay: Cell cycle arrest in human A498 cells assessed as accumulation at G2/M phase at 0.5 uM after 24 hrs by propidium iodide staining-based flow cytometry (reference value: 5.39 +/- 0.01%); type: functional
U-251 = assay: Cytotoxicity against human U251 cells after 48 hrs by sulforhodamine B assay; type: functional; details: U-251, 48 h
Mus musculus = assay: Toxicity in BALB/cAnN.Cg-Foxn1nu/CrlNarl nude mouse assessed as change in body weight at 30 to 60 mg/kg/day, ip qd administered 5 times a week for 28 days measured every 7 days; type: organism-based; design: route intraperitoneal; details: in vivo
Method in brief: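 Male nude mice, 18–20 g, 4–6 weeks old, carried subcutaneous A498 xenografts (2 × 10⁶ cells in 0.1 mL PBS). Once nodules reached 100 mm³, mice were randomized, eight per group. They received ip 30 or 60 mg/kg 5 times weekly for 4 weeks, with body weight and tumor size recorded every 7 days over 28 days.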

HL-60 = assay: Cytotoxicity against human HL60 cells after 48 hrs by MTT assay; type: functional, cell-based; details: HL-60, 48 h
Method in brief: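 Cells were treated with a range of concentrations for 48 h. Viability was read by MTT: formazan was dissolved in DMSO and absorbance read at 570 nm. Untreated or 0.1% DMSO cells served as control. Data are mean from three independent experiments. HL-60, H460 and COLO 205 were kept in RPMI-1640 with 10% FBS and penicillin/streptomycin.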

RXF 393 = assay: Cytotoxicity against human RXF393 cells after 48 hrs by sulforhodamine B assay; type: functional; details: RXF 393, 48 h
HL-60(TB) = assay: Cytotoxicity against human HL-60(TB) cells after 48 hrs by sulforhodamine B assay; type: functional; details: HL-60, 48 h
A549 = assay: Cytotoxicity against human A549/ATCC cells after 48 hrs by sulforhodamine B assay; type: functional; details: A549, 48 h
[10] = read-out: pLC50 (the source's name) (converted)

## OCc1ccc(Cn2c3ccccc3c3oc(CO)cc32)o1
A498 [1]
  Activity: 37.5%
LOX IMVI
  GI50: 66.1 µM
LOX IMVI; [10]
  CC50: > 100 µM
LOX IMVI; read-out: pTGI
  TGI: > 100 µM
MDA-MB-468
  GI50: 0.17 µM
MDA-MB-468; read-out: pTGI (converted)
  TGI: 0.562 µM
NCI-H460
  GI50: > 100 µM
NCI-H460; [10]
  CC50: > 100 µM
NCI-H460; read-out: pTGI
  TGI: > 100 µM
[2]
  GI50: 24 µM
[2]; [10]
  CC50: > 100 µM
[2]; read-out: pTGI
  TGI: > 100 µM
A498 [3]
  Activity: Active
OVCAR-8
  GI50: > 100 µM
OVCAR-8; [10]
  CC50: > 100 µM
OVCAR-8; read-out: pTGI
  TGI: > 100 µM
NCI/ADR-RES
  GI50: > 100 µM
NCI/ADR-RES; [10]
  CC50: > 100 µM
NCI/ADR-RES; read-out: pTGI
  TGI: > 100 µM
MDA-MB-435
  GI50: > 100 µM
MDA-MB-435; [10]
  CC50: > 100 µM
MDA-MB-435; read-out: pTGI
  TGI: > 100 µM
COLO 205
  GI50: 61.7 µM
COLO 205; [10]
  CC50: > 100 µM
COLO 205; read-out: pTGI
  TGI: > 100 µM
NCI-H226
  GI50: 0.224 µM
NCI-H226; read-out: pTGI (converted)
  TGI: 0.55 µM
BT-549
  GI50: 3.89 µM
BT-549; [10]
  CC50: > 100 µM
BT-549; read-out: pTGI (converted)
  TGI: 61.7 µM
[4]
  IC50: > 50 µM
A498 [5]
  Ratio IC50: 1.5
MDA-MB-231
  GI50: 74.1 µM
MDA-MB-231; [10]
  CC50: > 100 µM
MDA-MB-231; read-out: pTGI
  TGI: > 100 µM
A498 [6]
  Activity: 72.65%
A498 [7]
  Activity: 5%
SR
  GI50: 89.1 µM
SR; [10]
  CC50: > 100 µM
SR; read-out: pTGI
  TGI: > 100 µM
A498 [8]
  Activity: 0.91%
DU-145
  GI50: > 100 µM
DU-145; [10]
  CC50: > 100 µM
DU-145; read-out: pTGI
  TGI: > 100 µM
PC-3
  GI50: 55 µM
PC-3; [10]
  CC50: > 100 µM
PC-3; read-out: pTGI
  TGI: > 100 µM
Hs-578T
  GI50: > 100 µM
Hs-578T; [10]
  CC50: > 100 µM
Hs-578T; read-out: pTGI
  TGI: > 100 µM
M14
  GI50: 13.2 µM
M14; [10]
  CC50: > 100 µM
M14; read-out: pTGI
  TGI: > 100 µM
A498 [9]
  Activity: 11.37%
U-251
  GI50: 30.9 µM
U-251; [10]
  CC50: > 100 µM
U-251; read-out: pTGI
  TGI: > 100 µM
Mus musculus
  Activity: Non-toxic
HL-60
  IC50: > 50 µM
RXF 393
  GI50: 75.9 µM
RXF 393; [10]
  CC50: > 100 µM
RXF 393; read-out: pTGI
  TGI: > 100 µM
HL-60(TB)
  GI50: > 100 µM
HL-60(TB); [10]
  CC50: > 100 µM
HL-60(TB); read-out: pTGI
  TGI: > 100 µM
A549
  GI50: 64.6 µM
A549; [10]
  CC50: > 100 µM
A549; read-out: pTGI
  TGI: > 100 µM
